Experimental data as given in ChEMBL document CHEMBL4364287, “Enhanced Inhibition of Influenza A Virus Adhesion by Di- and Trivalent Hemagglutinin Inhibitors” (J Med Chem, 2019).
Activity calls are given as the source filed them. The rule behind the calls is not given here.

Assays:
[1] = Inhibition of Influenza A virus (A/Netherlands/178/1995(H3N2)) H3 hemagglutinin expressed in Influenza virus WU95 assessed as reduction in human erythrocytes hemagglutination preincubated for 4 hrs followed by erythrocytes addition and measured after 2 hrs; type: cell-based
Procedure, shortened: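 Four hemagglutination units of virus were preincubated 4 h at room temperature with limiting compound dilutions in the presence of oseltamivir carboxylate. Then 0.5% (v/v) erythrocytes were added for 2 h at 4 °C. The lowest inhibiting concentration was recorded; two experiments were run in duplicate and means are reported.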

[2] = system: Influenza A virus (A/Netherlands/178/1995(H3N2)); experiment: Potency index, ratio of compound 8 IC50 to test compound IC50 for Inhibition of Influenza A virus (A/Netherlands/178/1995(H3N2)) H3 hemagglutinin expressed in Influenza virus WU95 assessed as reduction in human erythrocytes hemagglutination; type: cell-based
[3] = system: Influenza A virus (A/Netherlands/178/1995(H3N2)); experiment: Potency index, ratio of compound 7 IC50 to test compound IC50 for inhibition of sensor loaded biotinylated-LAMP1 binding to Influenza A virus (A/Netherlands/178/1995(H3N2)) H3 hemagglutinin expressed in Influenza virus WU95
[4] = Inhibition of sensor loaded biotinylated-LAMP1 binding to Influenza A virus (A/Netherlands/178/1995(H3N2)) H3 hemagglutinin expressed in Influenza virus WU95 in presence of NA inhibitor oseltamivir carboxylate by biolayer interferometric analysis
Procedure, shortened: (§1)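 OctetRed BLI: streptavidin sensors were saturated with biotinylated LAMP1 in PBS pH 7.4. They were dipped into WU95 (8 HAU, 2.5 × 10^8 particles per well) preincubated 4 h at room temperature with compound and 10 µM (end concentration) oseltamivir carboxylate. Initial binding rate was compared with a no-compound control.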

Influenza A virus [5] = experiment: (§2) Antiviral activity against Influenza A virus WU95 expressing Influenza A virus (A/Netherlands/178/1995(H3N2)) H3 hemagglutinin infected in MDCK2 cells at 20 nM preincubated with virus for 4 hrs followed by cell infection and measured after 2 hrs by DAPI staining-based assay; type: functional, organism-based
Procedure, shortened: (§3)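 WU95 was preincubated 4 h at room temperature in Opti-mem with or without 15 µM compound, ±10 µM oseltamivir carboxylate. The mixture was diluted 500-fold onto confluent MDCK-II for 2 h, giving end concentrations of 30 nM compound, 20 nM OC and MOI 0.01. Cells were washed, kept overnight at 37 °C with 10 nM bafilomycin, then fixed and nucleoprotein-immunostained.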

MDCK-II = experiment: Cytotoxicity against MDCK2 cells assessed as reduction in cell viability measured after 24 hrs by WST1 assay; type: cell-based, Canis lupus familiaris; details: dog
Procedure, shortened: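 MDCK-II cells were incubated 24 h in Opti-mem with compounds at different concentrations. Cell number and viability were then read by WST-1 assay.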

Influenza A virus [6] = experiment: Antiviral activity against Influenza A virus WU95 expressing Influenza A virus (A/Netherlands/178/1995(H3N2)) H3 hemagglutinin infected in MDCK2 cells preincubated with virus for 4 hrs followed by cell infection and measured at 7 hrs post-infection by DAPI staining-based assay; type: functional, organism-based
Procedure, shortened: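 Single-cycle infection: WU95 in Opti-mem was preincubated 4 h at room temperature with varying compound concentrations. Confluent MDCK-II cells were inoculated in triplicate at MOI 0.005 and fixed at 7 h post-infection in methanol (−20 °C, 5 min). Cells were immunostained for nucleoprotein (HB65, Alexa 488 secondary), counterstained with DAPI, and infected cells per well were counted.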

[7] = system: Influenza A virus (A/Netherlands/178/1995(H3N2)); experiment: Inhibition of sensor loaded biotinylated-LAMP1 binding to Influenza A virus (A/Netherlands/178/1995(H3N2)) H3 hemagglutinin expressed in Influenza virus WU95 at 3 uM in presence of NA inhibitor oseltamivir carboxylate by biolayer interferometric analysis; procedure, shortened: as §1
Influenza A virus [8] = experiment: as §2, with “assessed as reduction in virus-induced cytopathogenicity” for “at 20 nM”, “3 days” for “2 hrs”; type: functional, organism-based
Procedure, shortened: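 WU95 virus was preincubated 4 h at room temperature in Opti-mem with varying compound concentrations. It was then inoculated onto confluent MDCK-II cells at MOI 0.005 and held 3 days with 1 µg/ml TPCK-trypsin to allow multiple rounds of infection. Cells were fixed and DAPI-stained, and monolayers inspected visually; absence of stained cells was taken as cell killing.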

[9] = system: Influenza A virus (A/Bilthoven/1761/1976(H3N2)); experiment: Inhibition of sensor loaded biotinylated-LAMP1 binding to Influenza A virus (A/Bilthoven/1761/1976(H3N2)) H3 hemagglutinin expressed in Influenza virus VI75 at 3 uM by biolayer interferometric analysis
Procedure, shortened: (§4)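 BLI with streptavidin sensors loaded to saturation with biotinylated LAMP1 (PBS, pH 7.4). VI75 virus was preincubated 4 h at room temperature with 3 µM compound, without or with 10 µM oseltamivir carboxylate. Initial virus binding rate was compared with a compound-free control.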

[10] = system: Influenza A virus (A/Bilthoven/1761/1976(H3N2)); experiment: Inhibition of sensor loaded biotinylated-LAMP1 binding to Influenza A virus (A/Bilthoven/1761/1976(H3N2)) H3 hemagglutinin expressed in Influenza virus VI75 at 3 uM in presence of NA inhibitor oseltamivir carboxylate by biolayer interferometric analysis; procedure, shortened: as §4
[11] = system: Influenza A virus (A/Netherlands/178/1995(H3N2)); experiment: Inhibition of sensor loaded biotinylated-LAMP1 binding to Influenza A virus (A/Netherlands/178/1995(H3N2)) H3 hemagglutinin expressed in Influenza virus WU95 at 20 uM in presence of NA inhibitor oseltamivir carboxylate by biolayer interferometric analysis; procedure, shortened: as §1
Influenza A virus [12] = experiment: Antiviral activity against Influenza A virus WU95 expressing Influenza A virus (A/Netherlands/178/1995(H3N2)) H3 hemagglutinin infected in MDCK2 cells at 30 nM preincubated with virus for 4 hrs followed by cell infection and measured after 2 hrs by DAPI staining-based assay; type: functional, organism-based; procedure, shortened: as §3
Influenza A virus [13] = experiment: as §2, with “cells at 30 nM preincubated” for “cells at 20 nM preincubated”, “2 hrs in presence of 20 nM NA inhibitor oseltamivir carboxylate by DAPI” for “2 hrs by DAPI”; type: functional, organism-based; procedure, shortened: as §3

CC(=O)N[C@H]1[C@H]([C@H](O)[C@H](O)CO)O[C@@](OC[C@H]2O[C@@H](O[C@H]3[C@H](O)[C@@H](O)[C@H](OCc4cn(CCCC(=O)Nc5cccc(-c6cc(-c7cccc(NC(=O)CCCn8cc(CO[C@@H]9O[C@H](CO)[C@@H](O[C@@H]%10O[C@H](CO[C@]%11(C(=O)O)C[C@H](O)[C@@H](NC(C)=O)[C@H]([C@H](O)[C@H](O)CO)O%11)[C@H](O)[C@H](O)[C@H]%10O)[C@H](O)[C@H]9O)nn8)c7)cc(-c7cccc(NC(=O)CCCn8cc(CO[C@@H]9O[C@H](CO)[C@@H](O[C@@H]%10O[C@H](CO[C@]%11(C(=O)O)C[C@H](O)[C@@H](NC(C)=O)[C@H]([C@H](O)[C@H](O)CO)O%11)[C@H](O)[C@H](O)[C@H]%10O)[C@H](O)[C@H]9O)nn8)c7)c6)c5)nn4)O[C@@H]3CO)[C@H](O)[C@@H](O)[C@H]2O)(C(=O)O)C[C@@H]1O
Ki [1]: 53 µM | Ratio IC50 [2]: 7 | Ratio IC50 [3]: 20 | IC50 [4]: 15 µM

CCC(CC)O[C@@H]1C=C(C(=O)O)C[C@H](N)[C@H]1NC(C)=O
Activity (Influenza A virus [5]): Active

C#CCO[C@@H]1O[C@H](CO)[C@@H](O[C@@H]2O[C@H](CO[C@]3(C(=O)O)C[C@H](O)[C@@H](NC(C)=O)[C@H]([C@H](O)[C@H](O)CO)O3)[C@H](O)[C@H](O)[C@H]2O)[C@H](O)[C@H]1NC(C)=O
IC50 [4]: 304 µM

CC(=O)N[C@H]1[C@H](O[C@H]2[C@@H](O)[C@@H](CO)O[C@@H](O[C@H]3[C@H](O)[C@@H](O)[C@H](OCc4cn(CCCC(=O)Nc5cccc(-c6cc(-c7cccc(NC(=O)CCCn8cc(CO[C@@H]9O[C@H](CO)[C@@H](O[C@@H]%10O[C@H](CO)[C@H](O)[C@H](O[C@@H]%11O[C@H](CO)[C@@H](O[C@@H]%12O[C@H](CO[C@]%13(C(=O)O)C[C@H](O)[C@@H](NC(C)=O)[C@H]([C@H](O)[C@H](O)CO)O%13)[C@H](O)[C@H](O)[C@H]%12O)[C@H](O)[C@H]%11NC(C)=O)[C@H]%10O)[C@H](O)[C@H]9O)nn8)c7)cc(-c7cccc(NC(=O)CCCn8cc(CO[C@@H]9O[C@H](CO)[C@@H](O[C@@H]%10O[C@H](CO)[C@H](O)[C@H](O[C@@H]%11O[C@H](CO)[C@@H](O[C@@H]%12O[C@H](CO[C@]%13(C(=O)O)C[C@H](O)[C@@H](NC(C)=O)[C@H]([C@H](O)[C@H](O)CO)O%13)[C@H](O)[C@H](O)[C@H]%12O)[C@H](O)[C@H]%11NC(C)=O)[C@H]%10O)[C@H](O)[C@H]9O)nn8)c7)c6)c5)nn4)O[C@@H]3CO)[C@@H]2O)O[C@H](CO)[C@@H](O[C@@H]2O[C@H](CO[C@]3(C(=O)O)C[C@H](O)[C@@H](NC(C)=O)[C@H]([C@H](O)[C@H](O)CO)O3)[C@H](O)[C@H](O)[C@H]2O)[C@@H]1O
Activity (MDCK-II): Non-Toxic | IC50 (Influenza A virus [6]): 15 µM | inhibition [7]: Active | Ratio IC50 [3]: 71 | Activity (Influenza A virus [8]): Active | IC50 [4]: 4.3 µM | inhibition [9]: Active | inhibition [10]: Active

CC(=O)N[C@H]1[C@H](O[C@H]2[C@@H](O)[C@@H](CO)O[C@@H](O[C@H]3[C@H](O)[C@@H](O)[C@H](n4cc(-c5ccc(-c6cn(CCCC(=O)Nc7cccc(-c8cc(-c9cccc(NC(=O)CCCn%10cc(-c%11ccc(-c%12cn([C@@H]%13O[C@H](CO)[C@@H](O[C@@H]%14O[C@H](CO)[C@H](O)[C@H](O[C@@H]%15O[C@H](CO)[C@@H](O[C@@H]%16O[C@H](CO)[C@H](O)[C@H](O)[C@H]%16O)[C@H](O)[C@H]%15NC(C)=O)[C@H]%14O)[C@H](O)[C@H]%13O)nn%12)cc%11)nn%10)c9)cc(-c9cccc(NC(=O)CCCn%10cc(-c%11ccc(-c%12cn([C@@H]%13O[C@H](CO)[C@@H](O[C@@H]%14O[C@H](CO)[C@H](O)[C@H](O[C@@H]%15O[C@H](CO)[C@@H](O[C@@H]%16O[C@H](CO)[C@H](O)[C@H](O)[C@H]%16O)[C@H](O)[C@H]%15NC(C)=O)[C@H]%14O)[C@H](O)[C@H]%13O)nn%12)cc%11)nn%10)c9)c8)c7)nn6)cc5)nn4)O[C@@H]3CO)[C@@H]2O)O[C@H](CO)[C@@H](O[C@@H]2O[C@H](CO)[C@H](O)[C@H](O)[C@H]2O)[C@@H]1O
inhibition [11]: inactive

CC(=O)N[C@H]1[C@H](O[C@H]2[C@@H](O)[C@@H](CO)O[C@@H](O[C@H]3[C@H](O)[C@@H](O)[C@H](n4cc(-c5ccc(-c6cn(CCCC(=O)Nc7cccc(-c8cc(-c9cccc(NC(=O)CCCn%10cc(-c%11ccc(-c%12cn([C@@H]%13O[C@H](CO)[C@@H](O[C@@H]%14O[C@H](CO)[C@H](O)[C@H](O[C@@H]%15O[C@H](CO)[C@@H](O[C@@H]%16O[C@H](CO[C@]%17(C(=O)O)C[C@H](O)[C@@H](NC(C)=O)[C@H]([C@H](O)[C@H](O)CO)O%17)[C@H](O)[C@H](O)[C@H]%16O)[C@H](O)[C@H]%15NC(C)=O)[C@H]%14O)[C@H](O)[C@H]%13O)nn%12)cc%11)nn%10)c9)cc(-c9cccc(NC(=O)CCCn%10cc(-c%11ccc(-c%12cn([C@@H]%13O[C@H](CO)[C@@H](O[C@@H]%14O[C@H](CO)[C@H](O)[C@H](O[C@@H]%15O[C@H](CO)[C@@H](O[C@@H]%16O[C@H](CO[C@]%17(C(=O)O)C[C@H](O)[C@@H](NC(C)=O)[C@H]([C@H](O)[C@H](O)CO)O%17)[C@H](O)[C@H](O)[C@H]%16O)[C@H](O)[C@H]%15NC(C)=O)[C@H]%14O)[C@H](O)[C@H]%13O)nn%12)cc%11)nn%10)c9)c8)c7)nn6)cc5)nn4)O[C@@H]3CO)[C@@H]2O)O[C@H](CO)[C@@H](O[C@@H]2O[C@H](CO)[C@H](O)[C@H](O)[C@H]2O)[C@@H]1O
Ki [1]: 10.3 µM | Ratio IC50 [2]: 35 | inhibition [7]: Active | Activity (Influenza A virus [12]): Active | Ratio IC50 [3]: 428 | IC50 [4]: 0.71 µM | inhibition [9]: Active | inhibition [10]: Active | Activity (Influenza A virus [13]): Active

CC(=O)N[C@H]1[C@H]([C@H](O)[C@H](O)CO)O[C@@](OC[C@H]2O[C@@H](O[C@H]3[C@H](O)[C@@H](O)[C@H](OCc4cn([C@@H]5O[C@H](CO)[C@@H](n6cc(-c7ccc(-c8cn([C@H]9[C@H](O)[C@@H](O)[C@H](n%10cc(CO[C@@H]%11O[C@H](CO)[C@@H](O[C@@H]%12O[C@H](CO[C@]%13(C(=O)O)C[C@H](O)[C@@H](NC(C)=O)[C@H]([C@H](O)[C@H](O)CO)O%13)[C@H](O)[C@H](O)[C@H]%12O)[C@H](O)[C@H]%11O)nn%10)O[C@@H]9CO)nn8)cc7)nn6)[C@H](O)[C@H]5O)nn4)O[C@@H]3CO)[C@H](O)[C@@H](O)[C@H]2O)(C(=O)O)C[C@@H]1O
Ratio IC50 [3]: 23 | IC50 [4]: 13 µM
